Experimental data from publication PMC9305876 (International Journal of Cosmetic Science, 2022).

How the values were obtained:
[1] = tested on: primary human epidermal melanocytes; experiment: Melanin content assay in melanocyte cultures; assay type: cell-based; settings: for reduction in melanin synthesis: 72 h; for inhibition of melanin production in melanocytes: 72 h of treatment, at similar doses, mean ± SD
[2] = tested on: primary melanocytes; experiment: Cell viability; assay type: cell-based, human
Outline: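 Neonatal foreskin primary human epidermal melanocytes at passages 4–6 were grown in Medium 254‑CF with melanocyte growth supplement at 37°C and 5% CO2. They were exposed to test compound for 72 h, starting 24 h after plating, alongside 0.1% (v/v) DMSO or medium vehicle controls. Cells were washed in Ca/Mg‑free PBS and loaded with 1 µM Calcein‑AM for 30 min at 37°C, protected from light. Fluorescence was read at ex 490/em 520 nm, with cell‑free blank wells.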

[3] = molecular target: T1, recombinant human tyrosinase (Homo sapiens, UniProt P14679); experiment: biochemical
T1 sequence (P14679 19-476 limits assumed): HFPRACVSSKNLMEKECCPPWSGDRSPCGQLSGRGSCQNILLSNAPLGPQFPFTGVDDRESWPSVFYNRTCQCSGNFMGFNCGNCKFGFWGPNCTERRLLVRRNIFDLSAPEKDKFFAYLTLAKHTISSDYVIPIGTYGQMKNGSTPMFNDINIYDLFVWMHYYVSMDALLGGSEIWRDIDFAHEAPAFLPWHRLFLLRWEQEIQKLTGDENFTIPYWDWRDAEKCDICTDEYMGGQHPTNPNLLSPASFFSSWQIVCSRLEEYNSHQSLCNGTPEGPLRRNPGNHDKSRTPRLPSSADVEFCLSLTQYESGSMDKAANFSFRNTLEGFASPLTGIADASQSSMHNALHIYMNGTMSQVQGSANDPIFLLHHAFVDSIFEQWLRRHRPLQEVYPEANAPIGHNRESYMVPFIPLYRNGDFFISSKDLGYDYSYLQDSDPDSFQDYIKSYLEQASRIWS

Row | IC50 [3] | Structure (SMILES) | reduction in melanin synthesis ([1]; niacinamide alone (comparator to 10 mM in combination)) | maximum non‐cytotoxic dose for primary melanocytes [2] | reduction in melanin synthesis ([1]; 4‐HR alone (comparator to 1 µM in combination)) | inhibition of melanin production in melanocytes [1]
1 |  | NC(=O)c1cccnc1 [niacinamide] | 7.2 ± 4.3% | 10 mM |  | 
2 | > 1000 µM | Oc1ccc(O)cc1 [Hydroquinone, hydroquinone] |  |  |  | 
3 | 16 µM | CCCCCCc1ccc(O)cc1O [4‐HR, 4‐hexylresorcinol] |  | 0.01 mM | 7.3 ± 3% | 35 ± 1.9%
4 | 13 µM | CCCCc1ccc(O)cc1O [4‐BR, 4‐butylresorcinol] |  |  |  | 28.6 ± 3%
